# Test results as given in ChEMBL document CHEMBL1142037, “Cyclization-activated prodrugs. Synthesis, reactivity and toxicity of dipeptide esters of paracetamol” (Bioorg Med Chem Lett, 2005).
# Tests used:
# [1] = Rate constant for release of paracetamol was determined; format: ADME
# [2] = Relative rate constant for release of paracetamol was determined; format: ADME
# [3] = Half life required for the release of paracetamol; format: ADME
# Mus musculus = species on record: Mus musculus; test: Effect on glutathione levels in mice; format: functional
# In short: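 Male BALB/c mice (17–21 g, 5 weeks old), four per group, given a single ip dose of 3.3 mmol/kg in 30% propyleneglycol. Controls received vehicle ip. Livers were taken 2 h after dosing and kept on ice. Reduced glutathione in liver homogenate was measured at once with DTNB and reported as µmol/g tissue.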
SMILES,K obs [1],Krelative [2],T1/2 [3],Glutathione levels (Mus musculus)
CC(=O)Nc1ccc(OC(=O)[C@H](Cc2ccccc2)NC(=O)CN)cc1.O=C(O)C(F)(F)F,0.00564 s⁻¹,0.4,2 min,3.74 umol/g tissue
CC(=O)Nc1ccc(OC(=O)CNC(=O)[C@H](C)N)cc1.O=C(O)C(F)(F)F,0.0034 s⁻¹,0.24,3 min,–
CC(=O)Nc1ccc(OC(=O)CNC(=O)[C@@H]2CCCN2)cc1.O=C(O)C(F)(F)F,0.0059 s⁻¹,0.41,2 min,–
CC(=O)Nc1ccc(OC(=O)CNC(=O)[C@@H](N)C(C)C)cc1.O=C(O)C(F)(F)F,0.00071 s⁻¹,0.05,16 min,3.87 umol/g tissue
CC(=O)Nc1ccc(OC(=O)[C@H](C)NC(=O)CN)cc1.O=C(O)C(F)(F)F,0.0134 s⁻¹,0.94,0.9 min,–
CC(=O)Nc1ccc(OC(=O)[C@@H](NC(=O)CN)C(C)C)cc1.O=C(O)C(F)(F)F,0.00057 s⁻¹,0.04,20 min,–
CC(=O)Nc1ccc(OC(=O)[C@@H]2CCCN2C(=O)CN)cc1.O=C(O)C(F)(F)F,Too fast to be monitored,–,–,–
CC(=O)Nc1ccc(OC(=O)CNC(=O)[C@@H](N)Cc2ccccc2)cc1.O=C(O)C(F)(F)F,0.000821 s⁻¹,0.06,14 min,2.68 umol/g tissue
CC(=O)Nc1ccc(OC(=O)CN(C)C(=O)CN)cc1.O=C(O)C(F)(F)F,Too fast to be monitored,–,–,–
CNCC(=O)NCC(=O)Oc1ccc(NC(C)=O)cc1.O=C(O)C(F)(F)F,Too fast to be monitored,–,–,–
CC(=O)Nc1ccc(OC(=O)CNC(=O)CN)cc1.O=C(O)C(F)(F)F,0.0143 s⁻¹,1,0.8 min,–
